Source: ChEMBL document CHEMBL4411329, “Crown Ethers as Transthyretin Amyloidogenesis Inhibitors” (J Med Chem, 2019)
Calls of active or inactive are those of the source. No cut-off for these calls is given here.

How the values were obtained:
[1] = test system: Transthyretin (Homo sapiens), P02766 [V50M]; experiment: Inhibition of TTR V30M mutant (unknown origin)-mediated amyloid fibril formation expressed in Escherichia coli assessed as amyloid fibril percentage at 0.2 mM after 4 days by thioflavin-T-fluorescence based assay (reference value: 100%); design: scale not given: the % may be the effect or the level left
In short: (§1)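 Acid-driven aggregation: 2 μM E. coli-expressed V30M-TTR in 50 mM sodium acetate pH 4.2 held with compound at room temperature for 4 days. Stopped with 0.2 M Tris-HCl pH 8.0, then thioflavin-T added to 20 μM and fluorescence read at ex 440/em 484 nm. Values are amyloid fibril % relative to no-compound control.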

[2] = test system: Transthyretin (Homo sapiens), P02766 [V50M]; experiment: Stabilization of TTR V30M mutant (unknown origin) expressed in Escherichia coli assessed as formation of TTR tetramer band formation after 4 mins by SDS-PAGE analysis based glutaraldehyde cross-linking assay
[3] = test system: Transthyretin (Homo sapiens), P02766 [V50M]; experiment: Inhibition of ANS binding to TTR V30M mutant (unknown origin) expressed in Escherichia coli assessed as increase in BC50 for ANS binding to TTR at 10 mM in presence of 150 mM K+ by fluorescence-based assay
[4] = test system: Transthyretin (Homo sapiens), P02766 [V50M]; experiment: Inhibition of TTR V30M mutant (unknown origin)-mediated amyloid fibril formation expressed in Escherichia coli assessed as amyloid fibril percentage at 0.6 mM after 4 days by thioflavin-T-fluorescence based assay (reference value: 100%); design: scale not given: the % may be the effect or the level left; in short: as §1
[5] = test system: Transthyretin (Homo sapiens), P02766 [V50M]; experiment: Inhibition of ANS binding to TTR V30M mutant (unknown origin) expressed in Escherichia coli assessed as increase in BC50 for ANS binding to TTR at 100 mM in presence of 150 mM Na+ by fluorescence-based assay
[6] = test system: Transthyretin (Homo sapiens), P02766 [V50M]; experiment: Inhibition of ANS binding to TTR V30M mutant (unknown origin) expressed in Escherichia coli assessed as increase in BC50 for ANS binding to TTR at 10 mM in presence of 150 mM Na+ by fluorescence-based assay
[7] = test system: Transthyretin (Homo sapiens), P02766 [V50M]; experiment: Inhibition of TTR V30M mutant (unknown origin)-mediated amyloid fibril formation expressed in Escherichia coli assessed as amyloid fibril percentage at 10 mM after 4 days by thioflavin-T-fluorescence based assay (reference value: 100%); design: scale not given: the % may be the effect or the level left; in short: as §1
[8] = test system: Transthyretin (Homo sapiens), P02766 [V50M]; experiment: Stabilization of TTR V30M mutant (unknown origin) expressed in Escherichia coli assessed as formation of TTR tetramer band formation at 40 to 100 mM after 4 mins by SDS-PAGE analysis based glutaraldehyde cross-linking assay
[9] = test system: Transthyretin (Homo sapiens), P02766 [V50M]; experiment: Inhibition of ANS binding to TTR V30M mutant (unknown origin) expressed in Escherichia coli assessed as increase in BC50 for ANS binding to TTR at 100 mM in presence of 150 mM K+ by fluorescence-based assay
[10] = test system: Transthyretin (Homo sapiens), P02766 [V50M]; experiment: Inhibition of TTR V30M mutant (unknown origin)-mediated amyloid fibril formation expressed in Escherichia coli assessed as amyloid fibril percentage at 0.5 uM after 4 days by thioflavin-T-fluorescence based assay (reference value: 100%); design: scale not given: the % may be the effect or the level left; in short: as §1
[11] = test system: Transthyretin (Homo sapiens), P02766 [V50M]; experiment: Stabilization of TTR V30M mutant (unknown origin) expressed in Escherichia coli assessed as formation of TTR tetramer band formation at 1 uM after 4 mins by SDS-PAGE analysis based glutaraldehyde cross-linking assay
[12] = test system: Transthyretin (Homo sapiens), P02766 [V50M]; experiment: Inhibition of TTR V30M mutant (unknown origin)-mediated amyloid fibril formation expressed in Escherichia coli assessed as amyloid fibril percentage at 5 uM after 4 days by thioflavin-T-fluorescence based assay (reference value: 100%); design: scale not given: the % may be the effect or the level left; in short: as §1
[13] = test system: Transthyretin (Homo sapiens), P02766 [V50M]; experiment: Stabilization of TTR V30M mutant (unknown origin) expressed in Escherichia coli assessed as formation of TTR tetramer band formation at 2 uM after 4 mins by SDS-PAGE analysis based glutaraldehyde cross-linking assay
[14] = test system: Transthyretin (Homo sapiens), P02766 [V50M]; experiment: Inhibition of TTR V30M mutant (unknown origin)-mediated amyloid fibril formation expressed in Escherichia coli assessed as amyloid fibril percentage at 1.5 uM after 4 days by thioflavin-T-fluorescence based assay (reference value: 100%); design: scale not given: the % may be the effect or the level left; in short: as §1
[15] = test system: Transthyretin (Homo sapiens), P02766 [V50M]; experiment: Potentiation of diflunisal-induced stabilization of TTR V30M mutant (unknown origin) expressed in Escherichia coli assessed as formation of TTR tetramer band formation at 5 mM after 4 mins by SDS-PAGE analysis based glutaraldehyde cross-linking assay relative to diflunisal alone
In short: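 Glutaraldehyde 4 min at RT, borohydride quench, SDS-PAGE with silver stain, tetramer band quantified. Controls were pH 8.0 Tris buffer (positive) and pH 4.4 buffer without compound (negative).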

[16] = test system: Transthyretin (Homo sapiens), P02766 [V50M]; experiment: Stabilization of TTR V30M mutant (unknown origin) expressed in Escherichia coli assessed as formation of TTR tetramer band formation at 10 mM after 4 mins by SDS-PAGE analysis based glutaraldehyde cross-linking assay

Activity [1] | Activity [2] | inhibition [3] | Activity [4] | inhibition [5] | inhibition [6] | Activity [7] | Activity [8] | inhibition [9] | SMILES | other results
 |  |  |  | Active |  |  | Active | Active | C1COCCOCCOCCOCCO1 | 
 |  |  |  | Active |  |  | Active | Active | C1COCCOCCOCCO1 | 

Further lines, the compound ahead of its results:

SMILES | Activity [1] | Activity [2] | inhibition [3] | Activity [4] | inhibition [5] | inhibition [6] | Activity [7] | Activity [8] | inhibition [9] | other results
c1ccc2c(c1)OCCOCCOCCOCCOCCO2 | 100% | Dose-dependent effect | Active | 96% | Active | Active | 47% |  |  | 
C1CCC2OCCOCCOC3CCCCC3OCCOCCOC2C1 (configuration not stated) | 100% |  | Active | 100% | Active | Active | 92% |  |  | 
O=C(O)c1cc(-c2ccc(F)cc2F)ccc1O |  |  |  |  |  |  |  |  |  | Activity [10]: 80%; Activity [11]: 15%; Activity [12]: 3.1%; Activity [13]: 52%; Activity [14]: 35%
O=C(O)c1ccc2c(c1)OCCOCCOCCOCCOCCO2 | 99% | Dose-dependent effect | Active | 92% | Active | Active |  |  |  | Activity [15]: Active; Activity [16]: 68%
